High-throughput results (PubChem BioAssay)
An excerpt weighted towards active compounds, which were near 8.7% of everything screened.
PostGolgi ctrl: growth inhibition of yeast control strain, primary screen, counter-screen for post-Golgi transport modulator project | efflux-deficient yeast background strain, growth absorbance A615, 16 h | inhibition, % at 10 µM | actives 5% (n = 98,000) | AID 738, 2007
PTK2B oligo ant: antagonists of Pyk2 self-association, primary screen, Q293 cells, FERM NanoBiT luminescence, HTS. Protein-tyrosine kinase 2-beta (Homo sapiens), Q14289. hits give low values. z-score (the deposit names both 25 µM and 10 µM). actives 0.83% (n = 99,000). AID 1347419, 2020;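 active = Z-score of -3 or lower, scaled per plate to the spread of control and sample wells; inactive = z-score above -3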;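 note: negative z-score means lost luminescence so less FERM oligomerization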
Ecoli tolC: growth inhibitors of E. coli tolC mutant, primary screen, strain BW25113 ΔtolC::kan, 384-well. OD615. growth inhibition, % at 10 µM (by protocol). actives 2.2% (n = 65,000);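 active = growth inhibition at or above a cutoff equal to the mean over every tested compound plus 3 SD, cut at about 60% in these data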;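 note: growth measured after 20 h incubation at 37 °C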
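Test system: E. coli BW25113 ΔtolC::kan bacteria; incubation: 37 °C, 20 h exposure; medium: LB broth supplemented with 50 µg/mL kanamycin; read-out basis: percent growth inhibition; signal: A615 absorbance measurement; compound: 10 µM final, single dose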
Ecoli WT expand: growth inhibitors of wild-type E. coli, primary screen, strain BW25113, expanded library, OD600 | OD600 absorbance | growth inhibition, % at 100 µM | actives 0.15% (n = 98,000) | AID 710, 2007;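 active = growth inhibition above about 50% at one test dose, limit read from the data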;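 note: growth measured after 20 h incubation at 37 °C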
PostGolgi yeast: phenotypic screen on post-Golgi transport, primary screen. inhibition, % at 10 µM. AID 739, 2007. post-Golgi transport phenotypic cell assay. actives 0.9% (n = 98,000);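 note: yeast cells grown in 1536-well plates; yeast grown about 18 h at 30C before absorbance read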
Cav32 inh: Cav3.2 calcium influx blockers – cell-based, Fluo-4 calcium fluorescence, FDSS, MLSMR library, primary screen | Cav3.2-expressing cells; hits give low values | AID 449739, 2010 | actives 4% (n = 100,000) | B-score at 10 µM | Voltage-dependent T-type calcium channel subunit alpha-1H (Homo sapiens), O95180;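 active = single-dose well whose peak fluorescence ratio is a statistical outlier from its plate by either plate-standardised score or position-corrected B-score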
Numbers without * were called inactive; nt = no result given. Cut-off read from the data, not from the text of the source, unless noted: active = inhibition above about 30%; inactive = the rest.

SMILES	PostGolgi ctrl	PTK2B oligo ant	Ecoli tolC	Ecoli WT expand	PostGolgi yeast	Cav32 inh
Cc1ccc2c(c1)sc1nc(=O)n(-c3cccc(Cl)c3)c(=O)n12	0	1.6	nt	-3	-5	-0.034
Cc1cc2ncn(CC(O)COC3CCCCC3)c2cc1C (stereo not drawn)	31*	1.9	22	3	13	-0.49
CC(C)CC(COCc1ccc(Cl)cc1)N1CCN(C(=O)c2ccc(Cl)cc2Cl)CCC1=O (stereo not drawn)	nt	nt	nt	nt	nt	-2.4
CC(C)CCn1c(NCCc2ccccc2)nc2c1c(=O)n(C)c(=O)n2C	nt	nt	13	nt	nt	-1.5
Cn1c(-c2cc3c(C(F)(F)F)nn(C)c3s2)n[nH]c1=S	15	-0.12	nt	-5	15	0.62
COc1ccc(Sc2nnc(Cc3ccccc3)c3ccccc23)cc1	16	-2.7	nt	-7	-8	-2.2
N=c1n(CCN2CCOCC2)c2ccccc2n1CC(=O)c1ccc(Cl)c(Cl)c1	0	2	80*	-3	-2	-4.7*
CN(C)CCNC(=O)c1c(CSc2ccc(Cl)cc2)noc1C(=O)NCc1ccccc1	nt	nt	nt	nt	nt	-1.7
CC/C(O)=C(\C#N)c1nnc2n1CCCCC2	3	0.18	nt	-3	-4	-0.2
Cc1ccc(S(=O)(=O)N(CC(=O)NCCSCc2ccco2)c2cc(C)ccc2C)cc1	nt	-0.49	nt	nt	nt	-6.7*
CN1CCC(N(C)C(=O)c2ccccc2Nc2ccc(SC(F)F)cc2)CC1	11	2.1	5	-3	2	0.85
CCOc1ccc(Oc2cc(NC(=O)c3ccco3)cc([N+](=O)[O-])c2)cc1	44*	nt	nt	-3	-1	nt
CS(=O)(=O)n1nc(-c2ccc(Cl)cc2)nc1SCc1ccccc1	5	-0.18	nt	-9	-1	-3.9
O=C(Nc1ccccc1-c1ccccc1)c1ccc(NC(=O)c2ccco2)cc1	16	-1.5	nt	-13	2	-5.5*
O=C(N1CCCCCC1)N1CCN(S(=O)(=O)c2ccccc2)CC1	6	-0.28	nt	-9	1	0.056
Cc1ccc(N(CC(O)CN2CCCC2)S(=O)(=O)c2ccc(C)cc2)cc1 (stereo not drawn)	46*	0.38	-2	2	-1	0.77
CCC(=O)c1ccc(OCC(O)CN2CCCCC2)cc1 (stereo not drawn)	-9	1.5	nt	9	-2	0.016
c1ccc(-n2nc3c(ccc4cnnc43)[nH]2)cc1	19	-1.8	-1	0	5	-0.079
Cc1ccccc1N=C(NOCc1ccccc1)c1nonc1N	36*	-1.9	nt	-8	10	-6.6*
COc1ccccc1N1CCN(C(=O)c2cc(-c3ccc(Cl)cc3)on2)CC1	40*	-2.1	54	-5	-3	-2.4
O=C(Nc1nc(N2C(=O)c3ccccc3C2=O)n(-c2ccccc2)n1)c1ccc(Cl)cc1	35*	-0.53	nt	-5	2	-1.8
Cc1ccc(Cc2cnc(NC(=O)c3cccs3)s2)cc1	41*	-0.9	nt	-2	10	-3.2
Cc1ccc(N(c2ncnc(N)c2[N+](=O)[O-])C2CCCCC2)cc1	20	-2	nt	2	0	-0.79
Cc1nnc(NC(=O)C2c3ccccc3Oc3ccccc32)s1	nt	-1.9	nt	nt	nt	-0.39
C=C1CCN([C@@H](Cc2ccccc2)C(=O)Nc2ccc(OC)cc2)S(=O)(=O)c2ccccc21	nt	nt	nt	nt	nt	-1.8
SMILES	PostGolgi ctrl	PTK2B oligo ant	Ecoli tolC	Ecoli WT expand	PostGolgi yeast	Cav32 inh
CC1=NN(c2ccccc2)C(=O)/C1=C/c1cc2cc(C)ccc2nc1N1CCCCC1	48*	nt	nt	-16	0	1.4
CC(C)c1ccccc1NC(=S)NN(Cc1ccccc1)c1ccccc1	2	-0.38	nt	-20	-6	-6.9*
O=C(Nc1ncc(Cc2ccccc2)s1)c1cccs1	25	-2.2	38	8	-8	-0.054
Cc1cc(C)cc(Nc2cc(=O)n(C3CCCCC3)c(=O)[nH]2)c1	2	-1	83*	-14	4	-3.2
O=C(NCCCCc1ccccc1)C12CN(Cc3ccccc3)CC1C(c1cccc([N+](=O)[O-])c1)=NO2 (stereo not drawn)	7	nt	nt	-15	-8	-2.3
CCCCCNC(=O)C(C#N)c1nc2ccccc2nc1N1CCCC1 (stereo not drawn)	4	-0.21	-13	5	-6	-7.1*
Cc1cc(C(=O)CN2C(=O)NC(c3ccccc3)(c3ccccc3)C2=O)c(C)n1Cc1ccco1	10	0.29	22	-6	6	-8.6*
O=C1c2ccccc2C(Nc2cccc(C(F)(F)F)c2)N1Cc1ccco1 (stereo not drawn)	32*	-1.9	93*	-5	-1	-5.2*
O=C(NC1CCCC1)c1cccc(Cn2cc([N+](=O)[O-])cn2)c1	nt	0.93	nt	nt	nt	nt
CC(=O)c1cccc(NC(=O)c2ccco2)c1	7	-0.19	-11	7	-1	0.26
O=C(c1ccco1)N1N=C(c2cccs2)CC1c1ccc(F)cc1 (stereo not drawn)	35*	-1.2	nt	-1	14	-2.5
Cc1nnc(NC(=O)C2CCCN(S(=O)(=O)c3ccccc3C(F)(F)F)C2)s1 (stereo not drawn)	42*	0.48	3	6	1	-0.083
CCOC(=O)c1nnn(-c2nonc2N)c1COc1ccc(F)cc1	8	-0.58	nt	-1	5	-2.9
COC(=O)c1cccnc1NC(=S)NNC(=O)c1ccncc1	-7	0.75	nt	-4	-4	0.047
O=C(CSc1nnc(C2COc3ccccc3O2)o1)N1CCOCC1 (stereo not drawn)	1	0.5	-13	-6	1	-0.15
Cn1c(=O)cc(NCc2ccccc2)[nH]c1=O	-5	-0.17	-9	14	40*	0.33
COC(=O)c1cc(OC)c(OC)cc1NC(=O)c1c(-c2ccccc2Cl)noc1C	37*	-1.6	17	0	22	-2.9
CCOC(=O)c1c(-c2cccc(C)c2)csc1NC(=O)C1CC=CCC1C(=O)O (stereo not drawn)	23	0.25	nt	0	-2	-8.9*
COc1ccc(CCN2CCC(Nc3nc4ccccc4n3Cc3ccc(F)cc3)CC2)cc1	nt	nt	16	nt	nt	-5*
CC(=O)c1ccc(-n2nnnc2SCC(=O)NNC(=O)c2ccco2)cc1	43*	-0.4	nt	2	6	0.6
CC(C)(C)c1ccc(OCc2nc(-c3ccccn3)no2)c(Br)c1	32*	-1.6	100*	3	-1	-3.2
CC(=O)Nc1ccc(-c2nn[nH]n2)cc1Cl	-10	-0.37	-22	-11	6	0.82
